Source: ChEMBL document CHEMBL5214934, “A simplified analog of debromoaplysiatoxin lacking the B-ring of spiroketal moiety retains protein kinase C-binding and antiproliferative activities” (Bioorg Med Chem, 2022)
The source made the active and inactive calls. The rule behind the calls is not given here.

Tests used:
[1] = target: Protein kinase C alpha type (Homo sapiens, UniProt P17252); assay: Inhibition of [3H]-PDBu binding to PKCalpha C1A domain (unknown origin) by competitive binding assay
Outline: (§1)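 Synthetic PKCα-C1A (40 nM) or PKCδ-C1B (13.8 nM) peptide in 50 mM Tris-maleate (pH 7.4 at 4 °C). Mixture contained 20 nM [3H]PDBu (13.92 Ci/mmol), 50 µg/mL dioleoylphosphatidylserine, 3 mg/mL bovine γ-globulin and graded ligand. IC50 by logit analysis; Ki by Goldstein–Barrett equation from IC50 and [3H]PDBu Kd. Two independent experiments, triplicates each; log-scale mean with 95% CI.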

[2] = target: Protein kinase C delta type (Homo sapiens, UniProt Q05655); assay: Inhibition of [3H]-PDBu binding to PKCdelta C1B domain (unknown origin) by competitive binding assay; outline: as §1
Homo sapiens = species on record: Homo sapiens; assay: Ratio Ki for inhibition of [3H]-PDBu binding to PKCalpha C1A domain (unknown origin) to Ki for inhibition of [3H]-PDBu binding to PKCdelta C1B domain (unknown origin)
NCI-H460 = assay: Antiproliferative activity against human NCI-H460 cells after 48 hrs by SRB assay; format: functional
Outline: (§2)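 Part of a 39-line human cancer cell panel. Cells plated in RPMI 1640 with 5% FBS and left to attach overnight, then exposed to compound at 10^-8 to 10^-4 M for 48 h. Growth measured by sulforhodamine B staining, absorbance at 525 nm, with a time-0 reading. % growth calculated against control from duplicate points. GI50 is the concentration giving 50% growth inhibition versus untreated control.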

MKN-45 = assay: Antiproliferative activity against human MKN-45 cells after 48 hrs by SRB assay; format: functional; outline: as §2
[3] = Antiproliferative activity against human HBC4 cells after 48 hrs by SRB assay; format: functional; details: HBC4, read-out: pGI50 (converted); outline: as §2
MDA-MB-231 = assay: Antiproliferative activity against human MDA-MB-231 cells after 48 hrs by SRB assay; format: functional; details: MDA-MB-231, read-out: pGI50 (converted); outline: as §2
SF-295 = assay: Antiproliferative activity against human SF-295 cells after 48 hrs by SRB assay; format: functional; details: SF-295, read-out: pGI50 (converted); outline: as §2
HCC 2998 = assay: Antiproliferative activity against human HCC 2998 cells after 48 hrs by SRB assay; format: functional; details: HCC 2998, read-out: pGI50 (converted); outline: as §2
A549 = assay: Antiproliferative activity against human A549 cells after 48 hrs by SRB assay; format: functional; details: A549, read-out: pGI50 (converted); outline: as §2
DMS-273 = assay: Antiproliferative activity against human DMS-273 cells after 48 hrs by SRB assay; format: functional; details: DMS-273, read-out: pGI50 (converted); outline: as §2
OVCAR-5 = assay: Antiproliferative activity against human OVCAR-5 cells after 48 hrs by SRB assay; format: functional; details: OVCAR-5, read-out: pGI50 (converted); outline: as §2
St-4 = assay: Antiproliferative activity against human St-4 cells after 48 hrs by SRB assay; format: functional; details: St-4, read-out: pGI50 (converted); outline: as §2

Chain of Protein kinase C delta type (Q05655 whole entry, the tested form may be a part): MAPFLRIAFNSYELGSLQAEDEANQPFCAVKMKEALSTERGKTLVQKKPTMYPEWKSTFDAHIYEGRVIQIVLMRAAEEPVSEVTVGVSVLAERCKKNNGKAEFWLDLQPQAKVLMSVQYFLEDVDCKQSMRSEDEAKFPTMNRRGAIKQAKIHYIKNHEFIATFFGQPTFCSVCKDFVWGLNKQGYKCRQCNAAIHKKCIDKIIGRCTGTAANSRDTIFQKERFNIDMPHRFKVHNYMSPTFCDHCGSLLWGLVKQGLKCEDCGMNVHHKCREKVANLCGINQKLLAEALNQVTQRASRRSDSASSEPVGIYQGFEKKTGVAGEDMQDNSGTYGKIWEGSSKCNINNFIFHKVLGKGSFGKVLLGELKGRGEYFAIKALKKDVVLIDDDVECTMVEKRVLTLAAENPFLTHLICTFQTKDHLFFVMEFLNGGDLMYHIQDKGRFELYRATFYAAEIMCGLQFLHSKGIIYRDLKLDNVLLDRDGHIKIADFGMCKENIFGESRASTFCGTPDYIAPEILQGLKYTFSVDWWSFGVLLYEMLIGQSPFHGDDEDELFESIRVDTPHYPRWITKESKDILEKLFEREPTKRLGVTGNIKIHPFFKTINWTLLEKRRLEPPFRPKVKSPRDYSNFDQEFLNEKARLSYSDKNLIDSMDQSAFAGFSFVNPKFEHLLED

Compound | Ki [1] [µM] | Ki [2] [µM] | Ratio Ki (Homo sapiens) | Activity (NCI-H460) | Activity (MKN-45) | GI50 [3] [µM] | GI50 (MDA-MB-231) [µM] | GI50 (SF-295) [µM] | GI50 (HCC 2998) [µM] | GI50 (NCI-H460; NCI-H460, read-out: pGI50 (converted)) [µM] | GI50 (A549) [µM] | GI50 (DMS-273) [µM] | GI50 (OVCAR-5) [µM] | GI50 (St-4) [µM] | GI50 (MKN-45; MKN-45, read-out: pGI50 (converted)) [µM]
CC(C)[C@@]12C[C@@H](C[C@@H](CCCCc3ccccc3)O1)OC(=O)C[C@H](CO)OC(=O)CCO2 | 0.1 | 0.13 | 0.8 | Active | Active | – | – | – | – | – | – | – | – | – | –
CC1(C)CC[C@@H]2CC(=O)O[C@@H](CO)CC(=O)O[C@@H]3C[C@@H](CCCCc4ccccc4)O[C@@]1(C3)O2 | – | – | 12 | – | – | – | – | – | – | – | – | – | – | – | –
CC1(C)CC[C@@H]2CC(=O)O[C@@H](CO)CC(=O)O[C@H](CCCCCCc3ccccc3)C[C@@H]1O2 | 0.088 | 0.017 | 5.2 | – | – | < 10 | < 10 | < 10 | < 10 | < 10 | < 10 | < 10 | < 10 | < 10 | < 10
